These results are taken from ChEMBL document CHEMBL3808369, “Identification of Cyproheptadine as an Inhibitor of SET Domain Containing Lysine Methyltransferase 7/9 (Set7/9) That Regulates Estrogen-Dependent Transcription” (J Med Chem, 2016).

The target in series [1] is T1, Histone-lysine N-methyltransferase SETD7 (Homo sapiens) (UniProt Q8WTS6).
T1 sequence (whole entry): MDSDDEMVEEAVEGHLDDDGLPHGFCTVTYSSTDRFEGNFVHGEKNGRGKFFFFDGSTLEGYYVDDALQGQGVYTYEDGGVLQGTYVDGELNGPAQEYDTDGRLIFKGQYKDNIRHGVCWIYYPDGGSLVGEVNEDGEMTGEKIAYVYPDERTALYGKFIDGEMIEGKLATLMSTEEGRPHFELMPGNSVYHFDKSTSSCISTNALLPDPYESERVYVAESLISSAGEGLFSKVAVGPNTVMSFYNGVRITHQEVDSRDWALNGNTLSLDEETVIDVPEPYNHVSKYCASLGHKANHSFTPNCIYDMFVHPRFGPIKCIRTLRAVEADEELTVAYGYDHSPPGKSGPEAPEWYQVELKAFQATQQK
Kind of series: Non competitive inhibition of recombinant Set7/9 (unknown origin) expressed in Escherichia coli BL21 (DE3) using Ac-KRSK-MCA peptide as substrate and varying SAM preincubated for 1 hr followed by substrate addition measured after 15 mins by Lineweaver-Burk plot analysis. In short, it runs like this: (§1)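 His6-tagged Set7/9 purified by Ni2+ affinity from E. coli BL21(DE3) after induction with 0.1 mM IPTG at 18 °C for 24 h. Kinetics were run in a fluorogenic HMT assay using Ac-KRSK-MCA peptide, with either SAM or peptide concentration varied. Initial velocities were analysed by Lineweaver–Burk plot, four independent assays.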

The target of series [2] is T2, Histone-lysine N-methyltransferase EHMT2 (Homo sapiens) (UniProt Q96KQ7).
T2 sequence (whole entry): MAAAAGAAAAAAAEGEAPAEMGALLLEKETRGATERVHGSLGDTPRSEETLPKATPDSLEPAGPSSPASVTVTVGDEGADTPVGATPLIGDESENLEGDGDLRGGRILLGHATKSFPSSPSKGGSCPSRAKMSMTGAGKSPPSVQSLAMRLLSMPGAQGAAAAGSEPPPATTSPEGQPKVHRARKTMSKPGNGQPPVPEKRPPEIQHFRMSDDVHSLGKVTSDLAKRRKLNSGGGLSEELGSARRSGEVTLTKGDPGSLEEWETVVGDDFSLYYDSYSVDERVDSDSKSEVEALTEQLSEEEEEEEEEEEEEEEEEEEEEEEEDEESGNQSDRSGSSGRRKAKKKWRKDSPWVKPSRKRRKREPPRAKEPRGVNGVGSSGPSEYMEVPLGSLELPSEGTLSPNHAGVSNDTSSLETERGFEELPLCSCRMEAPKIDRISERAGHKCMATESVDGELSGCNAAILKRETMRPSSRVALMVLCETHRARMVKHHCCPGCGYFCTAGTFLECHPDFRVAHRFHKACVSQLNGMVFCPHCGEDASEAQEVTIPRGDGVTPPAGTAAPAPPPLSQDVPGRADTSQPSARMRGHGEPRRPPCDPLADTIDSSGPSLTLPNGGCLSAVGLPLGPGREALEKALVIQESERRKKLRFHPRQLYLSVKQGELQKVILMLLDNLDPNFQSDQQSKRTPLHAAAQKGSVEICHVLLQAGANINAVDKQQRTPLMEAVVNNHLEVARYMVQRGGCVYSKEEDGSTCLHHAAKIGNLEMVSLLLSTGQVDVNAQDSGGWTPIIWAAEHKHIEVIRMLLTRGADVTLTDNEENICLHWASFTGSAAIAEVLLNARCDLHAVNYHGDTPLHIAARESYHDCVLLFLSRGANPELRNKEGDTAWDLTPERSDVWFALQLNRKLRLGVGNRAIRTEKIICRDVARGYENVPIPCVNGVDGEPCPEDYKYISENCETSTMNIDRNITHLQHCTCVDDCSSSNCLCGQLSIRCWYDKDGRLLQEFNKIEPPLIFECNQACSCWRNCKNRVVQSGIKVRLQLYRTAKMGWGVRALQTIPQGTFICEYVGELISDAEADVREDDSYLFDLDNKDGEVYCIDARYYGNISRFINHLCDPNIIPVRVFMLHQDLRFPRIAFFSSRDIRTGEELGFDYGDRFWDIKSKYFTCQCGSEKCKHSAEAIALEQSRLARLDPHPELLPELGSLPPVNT
Kind of series: Inhibition of G9a (unknown origin) by fluorogenic assay.

The target in series [3] is T1, Histone-lysine N-methyltransferase SETD7 (Homo sapiens). Nature of the series: Inhibition of Set7/9 in human MCF7 cells assessed as half life of ERalpha at 43 uM by immunoblotting analysis in presence of cycloheximide (reference value: 15.6 +/- 1.2 hrs). It is filed as cell-based. An outline of the steps: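 MCF7 cells treated with or without 43 μM drug in the presence of 1 μg/mL cycloheximide for various times. ERα immunoblotted from RIPA lysates and band intensity quantified to derive half-life. Three independent assays.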

The target is the same in series [4]. Kind of series: Competitive inhibition of recombinant Set7/9 (unknown origin) expressed in Escherichia coli BL21 (DE3) using varying Ac-KRSK-MCA peptide as substrate in presence of SAM preincubated for 1 hr followed by substrate addition measured after 15 mins by Lineweaver-Burk plot analysis. An outline of the steps: as §1
The target in series [5] is Histone-lysine N-methyltransferase, H3 lysine-79 specific (Homo sapiens) (UniProt Q8TEK3). Nature of the series: Inhibition of Dot1L (unknown origin) by AlphaELISA.
In series [6] the target is T3, Histone-lysine N-methyltransferase SETD7 (Homo sapiens, UniProt Q8WTS6).
T3 sequence (Q8WTS6 whole entry): T1 sequence (whole entry)
Nature of the series: Inhibition of recombinant Set7/9 (unknown origin) expressed in Escherichia coli BL21 (DE3) using Ac-KRSK-MCA peptide/SAM as substrate preincubated for 1 hr followed by substrate addition measured after 15 mins by Dixon plot analysis. In short, it runs like this:
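Fluorogenic HMT kinetics used recombinant His-Set7/9 expressed in E. coli BL21(DE3) (IPTG 0.1 mM, 18 °C, 24 h) and purified on Ni2+ affinity. The methyl acceptor was Ac-KRSK-MCA and the cofactor was SAM. Ki was obtained from a Dixon plot of initial velocity versus inhibitor. Four independent assays, SD.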

For series [7], the target named is T1, Histone-lysine N-methyltransferase SETD7 (Homo sapiens). Nature of the series: Inhibition of Set7/9 in human MCF7 cells assessed as suppression of beta-estradiol-induced pS2 mRNA expression at 14 to 43 uM preincubated for 24 hrs followed by beta-estradiol addition measured after 24 hrs by RT-PCR analysis.
The subject of series [8] is Mus musculus. Kind of series: Effect on body weight in Balb/c-nu/nu mouse xenografted with Fucci introduced human MCF7 cells at 20 mg/kg, ip qd administered as continuous dose for 8 days measured every 3 to 4 days until day 15. The format is ADME, organism-based. The settings on record: in vivo. An outline of the steps: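 Female Balb/C-nu/nu mice, 7 weeks old, each inoculated with about 2 × 10^7 Fucci-MCF7 cells in the mammary gland. Dosing started when tumors reached about 100 mm3, 13 days after inoculation. 20 mg/kg given ip once daily, days 1–8, in saline with 10% ethanol; a vehicle group ran alongside. Caliper tumor volume (a2b)/2 and body weight were recorded every 3 or 4 days to day 15. Six mice per group, mean ± SE.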
Background: In xenograft studies the graft and the host belong to different species.

The source made the active and inactive calls. The calls are words filed in the database; no cut-off is given here.

Chain of Histone-lysine N-methyltransferase, H3 lysine-79 specific (Homo sapiens) (Q8TEK3 whole entry, looked up): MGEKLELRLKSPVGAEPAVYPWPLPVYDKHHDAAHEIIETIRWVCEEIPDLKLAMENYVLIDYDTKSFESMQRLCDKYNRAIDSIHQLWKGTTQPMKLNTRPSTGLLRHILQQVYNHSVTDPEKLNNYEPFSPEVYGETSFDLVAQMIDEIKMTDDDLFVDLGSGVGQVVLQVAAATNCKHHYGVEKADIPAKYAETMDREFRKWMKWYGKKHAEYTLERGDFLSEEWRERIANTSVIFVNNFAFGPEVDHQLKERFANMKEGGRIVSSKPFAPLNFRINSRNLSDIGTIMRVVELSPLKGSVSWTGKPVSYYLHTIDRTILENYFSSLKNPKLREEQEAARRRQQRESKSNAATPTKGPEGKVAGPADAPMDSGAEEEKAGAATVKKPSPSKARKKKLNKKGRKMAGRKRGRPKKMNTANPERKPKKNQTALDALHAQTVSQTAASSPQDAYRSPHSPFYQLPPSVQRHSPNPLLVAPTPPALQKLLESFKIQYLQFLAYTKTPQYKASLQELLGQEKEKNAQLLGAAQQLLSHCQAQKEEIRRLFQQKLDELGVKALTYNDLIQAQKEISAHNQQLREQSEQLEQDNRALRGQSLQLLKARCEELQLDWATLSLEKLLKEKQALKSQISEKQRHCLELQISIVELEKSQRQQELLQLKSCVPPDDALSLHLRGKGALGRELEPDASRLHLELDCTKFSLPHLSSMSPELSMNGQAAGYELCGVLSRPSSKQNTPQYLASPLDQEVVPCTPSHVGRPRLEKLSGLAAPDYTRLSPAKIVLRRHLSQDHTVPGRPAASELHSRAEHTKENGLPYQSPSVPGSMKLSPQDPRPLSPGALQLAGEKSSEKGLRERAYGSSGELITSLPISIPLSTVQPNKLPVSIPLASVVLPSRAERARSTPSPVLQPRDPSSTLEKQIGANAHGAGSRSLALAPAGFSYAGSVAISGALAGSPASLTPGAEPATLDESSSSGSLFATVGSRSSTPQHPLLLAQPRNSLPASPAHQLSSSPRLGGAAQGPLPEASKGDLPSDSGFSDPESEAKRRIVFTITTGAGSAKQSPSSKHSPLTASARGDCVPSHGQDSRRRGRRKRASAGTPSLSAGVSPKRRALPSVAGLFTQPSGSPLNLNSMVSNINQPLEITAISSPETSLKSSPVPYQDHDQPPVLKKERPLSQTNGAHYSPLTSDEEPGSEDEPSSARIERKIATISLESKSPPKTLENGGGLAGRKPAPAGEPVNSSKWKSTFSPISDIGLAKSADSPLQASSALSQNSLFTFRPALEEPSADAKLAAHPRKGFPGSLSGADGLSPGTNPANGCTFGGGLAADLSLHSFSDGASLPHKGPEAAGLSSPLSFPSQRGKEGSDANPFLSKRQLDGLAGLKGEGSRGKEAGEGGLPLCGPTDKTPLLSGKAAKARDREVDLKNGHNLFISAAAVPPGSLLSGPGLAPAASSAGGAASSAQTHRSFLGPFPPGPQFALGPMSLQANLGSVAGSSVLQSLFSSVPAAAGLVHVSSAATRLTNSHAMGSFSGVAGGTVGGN

On to `CN1CCC(=C2c3ccccc3C=Cc3ccccc32)CC1` [CYPROHEPTADINE], for which the inhibition result in series [1], in series [2], in series [4], in series [5] and in series [7] was “Active” throughout. Further, the T1/2 in series [3] is 10.3 h. In series [6], the inhibition constant (Ki) is 15 µM. Besides, the Activity entry in series [8] is listed as “Non-toxic”.

By Ki is commonly meant the equilibrium dissociation constant of an inhibitor or competing ligand from its target.
